From ChEMBL document CHEMBL4316597, “Design, Synthesis, and Biological Evaluation of Itaconic Acid Derivatives as Potential Anti-Influenza Agents” (J Med Chem, 2019)
Activity calls are given as the source filed them. The rule behind the calls is not given here.

Experiments:
[1] = Cytotoxicity against MDCK cells assessed as cell death after 72 hrs by MTT assay; assay type: cell-based, Canis lupus familiaris; conditions: dog
Procedure, shortened: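 MDCK or RD cells at 2 × 10^4/well in E10, overnight at 37 °C/5% CO2, DPBS wash, then exposed to graded compound concentrations for 72 h. MTT added for 3 h, formazan dissolved in DMSO, absorbance read at 570 nm. CC50 (50% cell death) by Reed–Muench.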

Influenza A virus [2] = experiment: Antiviral activity against pandemic Influenza A virus A/TW/90206/09 (H1N1) SO4 infected in MDCK cells after 72 hrs by crystal violet-staining based assay; assay type: functional, organism-based; conditions: A/TW/90206/09 (H1N1) SO4, MDCK
Procedure, shortened: (§1)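 Cells seeded at 2 × 10^4/well in E10 (DMEM, 10% FBS), 16–24 h at 37 °C/5% CO2, washed with DPBS, then infected at nine-fold TCID50 with or without serial compound concentrations. Influenza is run in MDCK and enterovirus/rhinovirus in RD. Incubated 72 h, fixed in 4% paraformaldehyde, stained with 0.1% crystal violet, and read for cell density. EC50 = 50% CPE inhibition by Reed–Muench; mean ± S.D. of at least three runs.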

Influenza A virus [3] = experiment: Antiviral activity against Influenza A virus A/TW/3446/02 (H3N2) infected in MDCK cells after 72 hrs by crystal violet-staining based assay; assay type: functional, organism-based; procedure, shortened: as §1
Influenza A virus [4] = experiment: Antiviral activity against pandemic Influenza A virus A/TW/2235/09 (H1N1) SO4 infected in MDCK cells after 72 hrs by crystal violet-staining based assay; assay type: functional, organism-based; conditions: A/TW/2235/09 (H1N1) SO4, MDCK; procedure, shortened: as §1
[5] = Selectivity ratio of CC50 for MDCK cells to EC50 for Influenza A virus A/TW/3446/02 (H3N2); assay type: toxicity; conditions: dog, read-out: Ratio CC50/EC50
Procedure, shortened: (§2)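 MDCK cells (2 × 10^4/well, E10, 16–24 h) infected at nine-fold TCID50 with compound for 72 h, 37 °C, 5% CO2. Cells were fixed in 4% paraformaldehyde and stained with crystal violet; EC50 is from Reed–Muench. For CC50, cells had compound alone for 72 h, then MTT 3 h, DMSO, A570, Reed–Muench. SI = CC50/EC50; three independent experiments.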

[6] = Selectivity ratio of CC50 for MDCK cells to EC50 for Influenza A virus A/TW/03384/13; assay type: toxicity; conditions: dog, read-out: Ratio CC50/EC50; procedure, shortened: as §2
[7] = Selectivity ratio of CC50 for human RD cells to EC50 for Enterovirus A71 TW/2231/1998; assay type: toxicity; conditions: read-out: Ratio CC50/EC50
Procedure, shortened: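 RD cells (2 × 10^4/well, DMEM 10% FBS, 16–24 h) infected with enterovirus at nine-fold TCID50 with compound, 72 h, 37 °C, 5% CO2. Cells were fixed in 4% paraformaldehyde, stained with 0.1% crystal violet, and EC50 taken by Reed–Muench. CC50 came from 72 h exposure of uninfected RD cells, MTT 3 h, A570, Reed–Muench. SI = CC50/EC50; three independent experiments.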

Enterovirus [8] = experiment: Antiviral activity against Rhinovirus 71803 infected in human RD cells after 72 hrs by crystal violet-staining based assay; assay type: functional, organism-based; conditions: Enterovirus, 71803, RD; procedure, shortened: as §1
Enterovirus [9] = experiment: Antiviral activity against Rhinovirus 71903 infected in human RD cells after 72 hrs by crystal violet-staining based assay; assay type: functional, organism-based; conditions: Enterovirus, 71903, RD; procedure, shortened: as §1
Influenza A virus [10] = experiment: Antiviral activity against Influenza A virus (A/WSN/33) infected in MDCK cells at 10 uM added at -1 hrs to 9 hrs post infection and measured after 9 hrs by plaque assay; assay type: functional, organism-based; conditions: A/WSN/1933(H1N1)
Procedure, shortened: (§3)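 MDCK monolayers exposed to compound (1 or 10 μM) over windows of −3, −1, 0, 3 or 6 to 9 h pi. A/WSN/33 adsorbed at MOI 0.1 from −1 to 0 h, then removed with a PBS wash. Supernatant taken at 9 h pi and titred by plaque assay, normalised to virus-only (100%). Average of three independent experiments.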

Influenza A virus [11] = experiment: Antiviral activity against Influenza A virus (A/WSN/33) infected in MDCK cells at 10 uM added at 3 hrs to 9 hrs post infection and measured after 9 hrs by plaque assay; assay type: functional, organism-based; conditions: A/WSN/1933(H1N1); procedure, shortened: as §3
Influenza A virus [12] = experiment: Inhibition of viral RNA synthesis in Influenza A virus (A/WSN/33) infected in MDCK cells at 10 uM measured up to 9 hrs post infection by RT-qPCR analysis; assay type: functional, organism-based; conditions: A/WSN/1933(H1N1)
Procedure, shortened: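 MDCK monolayers (5 × 10^5/well) infected with A/WSN/33, then given 10 μM compound during or after infection. Total RNA extracted with TRIzol at 0, 3, 6 and 9 h pi. Viral RNA quantified by RT-qPCR with M1-specific primers, GAPDH used for quantitative standards. Representative of three independent experiments.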

Influenza A virus [13] = experiment: Inhibition of viral protein synthesis in Influenza A virus (A/WSN/33) infected in MDCK cells assessed as effect on NP protein level at 10 uM measured up to 9 hrs post infection by Western blot analysis; assay type: functional, organism-based; conditions: A/WSN/1933(H1N1)
Procedure, shortened: (§4)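 MDCK cells (5 × 10^5/well) infected with A/WSN/33 at MOI 0.1, washed twice, then held in E0 with or without 10 μM compound. Lysed in Triton X-100/deoxycholate buffer, equal protein separated by SDS-PAGE, and immunoblotted for viral proteins with GAPDH as loading control. Time-course harvests up to 9 h pi.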

Influenza A virus [14] = experiment: Inhibition of viral protein synthesis in Influenza A virus (A/WSN/33) infected in MDCK cells assessed as effect on HA protein level at 10 uM measured up to 9 hrs post infection by Western blot analysis; assay type: functional, organism-based; conditions: A/WSN/1933(H1N1); procedure, shortened: as §4
Influenza A virus [15] = experiment: Inhibition of viral protein synthesis in Influenza A virus (A/WSN/33) infected in MDCK cells assessed as effect on NS1 protein level at 10 uM measured up to 9 hrs post infection by Western blot analysis; assay type: functional, organism-based; conditions: A/WSN/1933(H1N1); procedure, shortened: as §4
MDCK = experiment: Inhibition of CRM1 in MDCK cells infected with Influenza A virus (A/WSN/33) assessed as reduction in CRM1-mediated viral protein nuclear export by measuring reduction in NP protein distribution to cytoplasm at 10 uM measured after 9 hrs post infection by IF-staining based microscopy; assay type: cell-based; conditions: Canis lupus familiaris
Procedure, shortened: (§5)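 MDCK cells grown on coverslips (2 × 10^5/well, 16 h), infected at MOI 0.1 for 1 h, washed, then kept in E0 with test compound (1 or 10 μM) or LMB 10 nM; DMSO 0.05% as mock. Fixed at 9 h pi in 4% paraformaldehyde and immunostained for M1, NP, NS2 or PA (1:50), with Hoechst nuclear stain. Viewed by confocal microscopy at 63×. NP nuclear/cytoplasmic intensity ratio quantified; three independent experiments.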

Influenza A virus [16] = experiment: Inhibition of viral protein sub-cellular distribution in Influenza A virus (A/WSN/33) infected in MDCK cells assessed as reduction in NS2 protein distribution to cytoplasm at 10 uM measured after 9 hrs post infection by IF-staining based microscopy; assay type: functional, organism-based; conditions: A/WSN/1933(H1N1); procedure, shortened: as §5
Influenza A virus [17] = experiment: Inhibition of viral protein sub-cellular distribution in Influenza A virus (A/WSN/33) infected in MDCK cells assessed as reduction in M1 protein distribution to cytoplasm at 10 uM measured after 9 hrs post infection by IF-staining based microscopy; assay type: functional, organism-based; conditions: A/WSN/1933(H1N1); procedure, shortened: as §5

SMILES: C=C(CC(=O)Nc1ccc(F)cc1F)C(=O)Nc1ccc(F)cc1F
- CC50 at 72 h [1]: 84.7 µM
- EC50 (Influenza A virus [2]): 2.98 µM
- EC50 (Influenza A virus [3]): 4.6 µM
- EC50 (Influenza A virus [4]): 2.36 µM
- selectivity ratio [5]: 18
- selectivity ratio [6]: 23
- selectivity ratio [7]: 16
- EC50 (Enterovirus [8]): > 50 µM
- EC50 (Enterovirus [9]): > 50 µM
- Activity (Influenza A virus [10]): Active
- Activity (Influenza A virus [11]): Active
- inhibition (Influenza A virus [12]): inactive
- inhibition (Influenza A virus [13]): inactive
- inhibition (Influenza A virus [14]): inactive
- inhibition (Influenza A virus [15]): inactive
- inhibition (MDCK): Active
- inhibition (Influenza A virus [16]): inactive
- inhibition (Influenza A virus [17]): inactive
